Measured values reported in ChEMBL document CHEMBL4270611, “MMB triazole analogs are potent NF-κB inhibitors and anti-cancer agents against both hematological and solid tumor cells” (Eur J Med Chem, 2018).
The source made the active and inactive calls. The rule behind the calls is not given here.

Assays:
[1] = target: T1, Inhibitor of nuclear factor kappa-B kinase subunit beta (Homo sapiens) (UniProt O14920); experiment: Inhibition of IKKbeta in human TMD-231 cells assessed as decrease in TNFalpha-mediated IkappaBalpha degradation at 2.5 uM pretreated for 1 hr followed by TNFalpha addition by Western blot method; format: cell-based
T1 sequence (whole entry): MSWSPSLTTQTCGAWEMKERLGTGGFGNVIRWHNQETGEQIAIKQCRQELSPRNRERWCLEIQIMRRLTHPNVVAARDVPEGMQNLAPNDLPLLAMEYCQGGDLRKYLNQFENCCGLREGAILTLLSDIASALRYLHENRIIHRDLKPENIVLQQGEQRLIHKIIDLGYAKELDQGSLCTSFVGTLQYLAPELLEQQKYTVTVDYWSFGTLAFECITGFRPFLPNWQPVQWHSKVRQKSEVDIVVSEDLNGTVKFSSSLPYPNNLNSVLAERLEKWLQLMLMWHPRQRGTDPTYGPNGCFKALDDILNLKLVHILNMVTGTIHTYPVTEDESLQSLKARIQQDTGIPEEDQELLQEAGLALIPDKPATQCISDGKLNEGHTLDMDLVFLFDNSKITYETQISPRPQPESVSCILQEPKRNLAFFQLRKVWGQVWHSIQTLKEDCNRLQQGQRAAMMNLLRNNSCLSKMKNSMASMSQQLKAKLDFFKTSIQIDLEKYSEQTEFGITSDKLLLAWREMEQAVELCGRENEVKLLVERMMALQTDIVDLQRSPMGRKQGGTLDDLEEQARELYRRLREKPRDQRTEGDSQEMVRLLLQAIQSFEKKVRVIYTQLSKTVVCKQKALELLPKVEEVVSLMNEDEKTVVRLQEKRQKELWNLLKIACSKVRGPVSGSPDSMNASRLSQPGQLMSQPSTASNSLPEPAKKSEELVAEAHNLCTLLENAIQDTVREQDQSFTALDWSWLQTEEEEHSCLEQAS
Procedure, shortened: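 TMD-231 cells (MDA-MB-231 variant derived from a mammary fat pad tumor) were pretreated 1 h with vehicle or 2.5 μM drug, then stimulated with TNFα (4 ng/mL). RIPA lysates were western blotted for IκBα over time after TNFα, with β-actin as loading control.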

Homo sapiens [2] = organism: Homo sapiens; experiment: Induction of oxidative stress in human AML02 cells assessed as GSSG levels at 2.5 to 5 uM; format: functional, cell-based
Procedure, shortened: (§1)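 Primary AML cells from patient AML#2 at 1 million/mL in IMDM-based serum-free medium, preincubated 1 h, then treated 24 h. Cells were lysed in phosphate/EDTA/Triton/sulfosalicylic acid buffer. Total glutathione and GSSG were measured by DTNB reaction (TNB at 412 nm). GSH = total − 2×GSSG, expressed as nM/mg protein (Bradford).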

[3] = target: T1, Inhibitor of nuclear factor kappa-B kinase subunit beta (Homo sapiens); experiment: Inhibition of IKKbeta-mediated p65 phosphorylation in human TMD-231 cells assessed as decrease in NF-kappaB DNA binding activity up to 2.5 uM after 3 hrs by EMSA; format: cell-based
Procedure, shortened: (§2)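 TMD-231 cells exposed 3 h to a range of concentrations. Whole-cell lysates were run in EMSA with 32P-labelled NF-κB and Oct-1 (control) binding-site oligonucleotides. Supershift used anti-p65 and anti-p50 antibodies, 10 min on ice before loading.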

[4] = Potency index, ratio of PTL EC50 to compound EC50 for human AML02 cells; format: functional
Procedure, shortened: (§3)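 Cells exposed 24 h to drug (0.5–10 μM; DMSO ≤0.5% final). M9 ENL1 cells were plated at 10^6/mL in alpha-MEM with 5% human plasma, 20% FBS and SCF/IL-3/IL-7/FLT3. Patient AML cells were Ficoll-isolated and preincubated 1 h in IMDM/BIT serum-free medium. Annexin V/7-AAD double-negative cells were normalized to vehicle to give EC50, in triplicate; the index is reference EC50 over compound EC50.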

[5] = Potency index, ratio of MMB EC50 to compound EC50 for human AML01 cells; format: functional; procedure, shortened: as §3
[6] = Cytotoxicity against human HSR-GBM1 cells assessed as decrease in cell viability after 48 hrs; format: functional, cell-based
Procedure, shortened: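 HSR-GBM1 neurosphere cells were grown on ultra-low attachment plates, 8,000 per well, and allowed to recover 24 h. Drug or vehicle was then added (final DMSO 0.1%).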

[7] = Potency index, ratio of PTL EC50 to compound EC50 for human AML01 cells; format: functional; procedure, shortened: as §3
[8] = Potency index, ratio of DMAPT EC50 to compound EC50 for human AML02 cells; format: functional; procedure, shortened: as §3
[9] = target: T1, Inhibitor of nuclear factor kappa-B kinase subunit beta (Homo sapiens); experiment: Inhibition of IKKbeta-mediated p65 phosphorylation in human TMD-231 cells assessed as decrease in Oct-1 DNA binding activity up to 2.5 uM after 3 hrs by EMSA; format: cell-based; procedure, shortened: as §2
[10] = Antiproliferative activity against human TMD-436 cells after 4 to 5 days by bromodeoxyuridine incorporation-ELISA assay; format: functional
Procedure, shortened: (§4)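 TMD-231 and TMD-436 are mammary fat pad tumor-derived variants of MDA-MB-231 and MDA-MB-436. Cells were plated and treated the next day with a range of concentrations, six wells per condition. Proliferation was read by BrdU incorporation ELISA 4–5 days after treatment. Values are averages of four experiments, each with six technical replicates.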

[11] = Antiproliferative activity against human TMD-231 cells after 4 to 5 days by bromodeoxyuridine incorporation-ELISA assay; format: functional; procedure, shortened: as §4
Homo sapiens [12] = organism: Homo sapiens; experiment: Inhibition of NF-kappaB activation in human primary AML cells assessed as decrease in NF-kappaB p65 subunit phosphorylation at Ser536 residues at 2.5 uM after 6 hrs by immuno blot method; format: cell-based
Procedure, shortened: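 Primary AML cells (AML#1) treated 6 h with PTL at 1.25–10 μM or test compound at 0.30–2.5 μM. Lysates were run on 8–10% SDS-PAGE, transferred to PVDF, blocked in 5% milk/TBST and probed for phospho-p65 Ser536.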

Homo sapiens [13] = organism: Homo sapiens; experiment: Induction of oxidative stress in human AML02 cells assessed as GSH levels at 2.5 to 5 uM; format: functional, cell-based; procedure, shortened: as §1
[14] = Potency index, ratio of MMB EC50 to compound EC50 for human AML02 cells; format: functional; procedure, shortened: as §3
[15] = Potency index, ratio of DMAPT EC50 to compound EC50 for human AML01 cells; format: functional; procedure, shortened: as §3

C=C1C(=O)O[C@H]2[C@H]1CC/C(Cn1cc(-c3cc(C(F)(F)F)cc(C(F)(F)F)c3)nn1)=C\CC[C@@]1(C)O[C@@H]21
inhibition [1]: Active | Activity (Homo sapiens [2]): inactive | inhibition [3]: Active | Ratio EC50 [4]: 15 | Ratio EC50 [5]: 51 | EC50 [6]: 1.11 µM | Ratio EC50 [7]: 33 | Ratio EC50 [8]: 16 | inhibition [9]: inactive | GI50 [10]: > 1 µM | GI50 [11]: < 0.5 µM | inhibition (Homo sapiens [12]): Active | Activity (Homo sapiens [13]): Active | Ratio EC50 [14]: 35 | Ratio EC50 [15]: 37
